Data from ChEMBL document CHEMBL1151170, “Mycobacterium tuberculosis growth inhibition by constituents of Sapium haematospermum” (J Nat Prod, 2004).
In brackets after ≈: the same amount, converted by molar mass.

Legend:
[1] = system: Mycobacterium tuberculosis; assay: Antitubercular activity against Mycobacterium tuberculosis H37Rv by microplate alamar blue assay; assay type: functional
Method in brief: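 M. tuberculosis H37Rv (ATCC 27294) tested in the microplate Alamar Blue assay with fluorescence read-out. MIC taken as the lowest drug concentration giving ≥90% inhibition relative to untreated cultures.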

Vero = assay: Cytotoxicity against african green monkey Vero cells; assay type: cell-based; settings: Chlorocebus sabaeus
Method in brief: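 Vero cells (ATCC CCL-81) tested in the CellTiter 96 aqueous nonradioactive cell proliferation assay. Maximum (100%) cytotoxicity set by lysing cells with sodium dodecyl sulfate. IC50 defined as the reciprocal dilution giving 50% inhibition of the Vero cells.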

[2] = Selectivity index, ratio of IC50 for african green monkey Vero cells to MIC for Mycobacterium tuberculosis H37Rv; assay type: functional
Method in brief: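 Calculated as Vero IC50 (CellTiter 96 aqueous assay, ATCC CCL-81 cells) divided by the H37Rv MIC (microplate Alamar Blue, ≥90% inhibition relative to untreated cultures).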

Row | SMILES | MIC [1] | IC50 (Vero) | Ratio [2]
1 | CO[C@H]1/C=C/O[C@@]2(C)Oc3c(C)c(O)c4c(O)c(c(/C=N/N5CCN(C)CC5)c(O)c4c3C2=O)NC(=O)/C(C)=C\C=C\[C@H](C)[C@H](O)[C@@H](C)[C@@H](O)[C@@H](C)[C@H](OC(C)=O)[C@@H]1C [RIFAMPIN] | 0.06 µg/mL (≈ 0.0729 µM) |  | 
2 | CC1(C)CC[C@]2(C)CC[C@]3(C)C(=CC[C@@H]4[C@@]5(C)CC[C@H](O)C(C)(C)[C@@H]5CC[C@]43C)[C@@H]2C1 [beta-AMYRIN] | 64 µg/mL (≈ 150 µM) |  | 
3 | O=c1c(O[C@@H]2O[C@H](CO)[C@@H](O)[C@H](O)[C@H]2O)c(-c2ccc(O)c(O)c2)oc2cc(O)cc(O)c12 [ISOQUERCETIN] | 94 µg/mL (≈ 202 µM) |  | 
4 | O=c1c(O[C@@H]2O[C@H](CO)[C@@H](O)[C@H](O)[C@H]2O)c(-c2ccc(O)cc2)oc2cc(O)cc(O)c12 [ASTRAGALIN] | > 128 µg/mL |  | 
5 | C[C@H]1[C@H](C)CC[C@]2(C)CC[C@]3(C)C(=CC[C@@H]4[C@@]5(C)CC[C@@H](O)C(C)(C)[C@@H]5CC[C@]43C)[C@H]12 | > 128 µg/mL |  | 
6 | CC1(C)CC[C@]2(C)CC[C@]3(C)C(=CC[C@@H]4[C@@]5(C)CC[C@@H](O)C(C)(C)[C@@H]5CC[C@]43C)[C@@H]2C1 | 12.2 µg/mL (≈ 28.6 µM) | 127 µg/mL (≈ 298 µM) | 10.4
7 | C[C@@H]1CC[C@]2(C(=O)O)CC[C@]3(C)C(=CC[C@@H]4[C@@]5(C)C[C@@H](O)[C@H](O)[C@@](C)(CO)[C@@H]5CC[C@]43C)[C@@H]2C1 | > 128 µg/mL |  | 
8 | C=C[C@@]1(C)C=C2CC[C@@H]3[C@@](C)(CCC(=O)[C@@]3(C)CO)[C@H]2C[C@H]1O [LECHERONOL B] | 128 µg/mL (≈ 402 µM) |  | 
9 | CC(C)CCC[C@@H](C)[C@H]1CC[C@@]2(C)[C@@H]3CC[C@H]4C(C)(C)[C@@H](O)CC[C@@]45C[C@@]35CC[C@]12C [CYCLOARTANOL] | 8 µg/mL (≈ 18.7 µM) | 102 µg/mL (≈ 239 µM) | 12.8
10 | O=C(c1c(O)cc(O)cc1O)[C@H](O)[C@H](O)c1cc(O)c(O)c(O)c1 | > 128 µg/mL |  | 
11 | C=C(C)[C@@H]1CC[C@]2(C)CC[C@]3(C)[C@H](CC[C@@H]4[C@@]5(C)CC[C@@H](O)C(C)(C)[C@@H]5CC[C@]43C)[C@@H]12 | 13.4 µg/mL (≈ 31.4 µM) | 127 µg/mL (≈ 298 µM) | 10.4
12 | C=C[C@@]1(C)C=C2CC[C@H]3C(C)(C)C(=O)C[C@@H](O)[C@@]3(C)[C@H]2C[C@H]1O [LECHERONOL A] | 4 µg/mL (≈ 12.6 µM) | 105 µg/mL (≈ 329 µM) | 26.2
13 | CCCCCCCCCCCC(=O)O[C@H]1CC[C@]23C[C@]24CC[C@]2(C)[C@@H]([C@H](C)C/C=C/C(C)(C)O)CC[C@@]2(C)[C@@H]4CC[C@H]3C1(C)C | > 128 µg/mL |  | 
14 | C=C(C)[C@@H]1CC[C@]2(C)CC[C@]3(C)[C@H](CC[C@@H]4[C@@]5(C)CC[C@H](O)C(C)(C)[C@@H]5CC[C@]43C)[C@@H]12 [LUPEOL] | > 128 µg/mL |  | 
